Rows were chosen to be rich in hits. Some 2% of all compounds tested hit in one or more screens of this group.
E-selectin induc – E-selectin induction in HUVECs, primary screen, imaging, HUVEC, immunofluorescence imaging, single point; P16581; normalized: neutral wells 0, TNF-alpha wells 100; activation, % at 7.58 µM; 0.37% of 260,000 active;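 active = mean E-selectin-positive cell signal at least 10% of the positive control, reached in at least 60% of replicates, without over 20% cell loss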
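Assay system: HUVEC primary endothelial cells. Input: 3,000 HUVEC seeded per well. Doses: one compound dose added by pin transfer. Read-out basis: % PE-positive cells. Benchmarks: TNF-alpha high, DMSO low. Detection: immunofluorescence imaging. Buffer or medium: EGM-2, gelatin.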
RAD54 branch – inhibitors of human RAD54 branch migration, primary screen, biochemical, fluorescence, single point; AID 602329, 2012; DNA repair and recombination protein RAD54-like (Homo sapiens), Q92698; 0.14% of 360,000 active; RAD54 Holliday junction branch migration, FAM/BHQ fluorescence; inhibition, % at 10.4 µM;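 active = mean normalized replicate activity at least 40 and at least half of replicates scoring 40 or more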;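 also: 0% = median of neutral control wells and 100% = median of positive control wells; inhibitors cause a drop in the FAM fluorescence signal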
PglD inh – C. jejuni PglD acetyltransferase inhibitors, primary screen, biochemical, DTNB colorimetric, single point; UDP-N-acetylbacillosamine N-acetyltransferase PglD (Campylobacter jejuni); purified PglD enzyme, DTNB colorimetric CoA detection; inhibition, % at 12.5 µM; 0.098% of 360,000 active; AID 602405, 2012; in the data active = inhibition above about 16%, passing the limit was not always enough
RAD52 inh – RAD52 DNA annealing inhibitors, primary screen, biochemical, FRET, single point, set 2; DNA repair protein RAD52 homolog (Homo sapiens), P43351; recombinant RAD52 DNA annealing, FRET fluorescence; inhibition, % at 18.7 µM; 0.46% of 360,000 active; AID 651710, 2012;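 active = every replicate showing at least 50% inhibition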
Target sequence (P43351 whole entry, looked up): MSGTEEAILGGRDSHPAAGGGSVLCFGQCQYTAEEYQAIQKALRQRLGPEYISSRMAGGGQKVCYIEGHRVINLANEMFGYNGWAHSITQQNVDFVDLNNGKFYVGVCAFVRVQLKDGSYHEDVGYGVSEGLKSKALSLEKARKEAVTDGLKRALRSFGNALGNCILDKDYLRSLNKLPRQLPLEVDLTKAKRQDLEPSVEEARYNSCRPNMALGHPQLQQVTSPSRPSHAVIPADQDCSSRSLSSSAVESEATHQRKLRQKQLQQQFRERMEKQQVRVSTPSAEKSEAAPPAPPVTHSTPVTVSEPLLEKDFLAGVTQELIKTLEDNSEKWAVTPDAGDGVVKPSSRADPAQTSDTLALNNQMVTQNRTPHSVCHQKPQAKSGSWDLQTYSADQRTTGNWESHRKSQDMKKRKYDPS
Ecoli rRNA inh – reduced GFP signal of wild-type E. coli, primary screen, bacterial rRNA inhibitor project, GFP/RFP fluorescence, OD600, single point; GFP signal change (wild-type ribosome), % (concentration not given with the values); E. coli WT GFP vs humanized-ribosome RFP mutants, 24 h; hits give low values; DMSO median 0, no signal -100; 1.6% of 350,000 active;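 active = significant combined selectivity score with lowered wild-type GFP, culture density cut under 30%, mutant RFP and density less affected; inactive = any of these conditions unmet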
Xi reactivation – activators of inactive X chromosome reactivation, primary screen, imaging, XiGFP fibroblasts, GFP high-content imaging, set 2 | XiGFP mouse fibroblasts, % GFP-positive cells imaging, 3 d; cells co-treated with 5-aza-dC sensitizer; scaled so ellipticine positive control = 100% | activation, % at 7.58 µM | 0.055% of 360,000 active;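 active = mean normalized replicate activation at least 10% and every replicate at or above 10%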;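 also: 0% = median of on-plate neutral control wells and 100% = ellipticine 6 µM median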
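System: 68-5-11 XiGFP fibroblast line | Buffer or medium: DMEM containing 5-aza-dC | Compound: Single point | Times: Compounds 3 days, fix/stain 15 min at room temperature | Benchmarks: Positive control ellipticine, 6 µM final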
Starred values were filed as active, the others as inactive.

How did C[C@H]1CN([C@@H](C)CO)S(=O)(=O)c2ccc(C#Cc3ccc(F)cc3)cc2O[C@@H]1CN(C)S(=O)(=O)c1cn(C)cn1 do in these assays?
RAD54 branch: -1; PglD inh: -2; RAD52 inh: -6

Results for CNc1nc(-c2c[nH]c3ccccc23)cs1 ?
RAD54 branch: 5; PglD inh: 10

Results for COc1ccc2c3c(n(C)c2c1)[C@H](CO)N(Cc1cccnc1)CC31CN(Cc2cccnc2)C1 ?
E-selectin induc: 0; RAD52 inh: 21; Ecoli rRNA inh: 0; Xi reactivation: 0

What do the screens show for `COc1ccc2nc(-n3c(O)c(C4=c5ccccc5=NC4=O)[nH]c3=S)sc2c1`?
E-selectin induc: 0; RAD54 branch: 2; PglD inh: 1; RAD52 inh: 7; Ecoli rRNA inh: -44*; Xi reactivation: 0

Results for COc1ccc([C@@H]2CC=C(C(=O)O)[C@H](c3ccc(F)cc3)N2S(=O)(=O)c2ccc(Cl)cc2)cc1 ?
E-selectin induc: 0; RAD54 branch: 4; PglD inh: -3; RAD52 inh: -12; Ecoli rRNA inh: -18*; Xi reactivation: 0

Results for CC(=O)c1ccc(-c2c(C)cc3oc(=O)cc(-c4ccccc4)c3c2C)cc1 ?
RAD54 branch: 0; PglD inh: -1; RAD52 inh: -3; Ecoli rRNA inh: -22*; Xi reactivation: 0

What do the screens show for `O=C(NCCc1ccncc1)[C@H]1[C@H](CO)[C@H]2Cn3c(ccc(-c4ccccc4)c3=O)[C@H]2N1C(=O)C1CC1`?
E-selectin induc: 0; RAD54 branch: -2; PglD inh: 3; RAD52 inh: 10; Ecoli rRNA inh: 0; Xi reactivation: 0

How did CS(=O)(=O)c1sc(C#N)c2c1C(=O)CC(c1ccccc1)C2 (stereo unspecified) do in these assays?
E-selectin induc: 1; RAD54 branch: 11; PglD inh: 9; RAD52 inh: 1; Ecoli rRNA inh: -26*; Xi reactivation: 5

What do the screens show for `COc1ccc(C(=O)CSc2nnc(-c3cccnc3)n2Cc2ccco2)cc1`?
RAD54 branch: 1; PglD inh: -2

How did O=C(c1ccccc1)c1nccn1-c1ccc(Cl)nn1 do in these assays?
E-selectin induc: 0; RAD54 branch: -3; PglD inh: 2; RAD52 inh: -9; Ecoli rRNA inh: -36*; Xi reactivation: 0

What do the screens show for `COc1cccc(NC(=O)Cn2c(=O)oc3ccccc32)c1`?
RAD52 inh: -2; Ecoli rRNA inh: 4

How did Cc1ccn2cc(-c3cccc(S(=O)(=O)N4CCCC4)c3)nc2c1 do in these assays?
RAD54 branch: 2; PglD inh: 0; RAD52 inh: 2; Ecoli rRNA inh: -25*; Xi reactivation: 0

How did CSc1c(-c2ccccn2)c(N)nn1C(=O)C1CC1 do in these assays?
RAD52 inh: -5; Ecoli rRNA inh: -24*; Xi reactivation: 0

How did NC(=O)C1CCN(c2nc(-c3ccccc3-c3ccccc3)cs2)CC1 do in these assays?
E-selectin induc: 139*; RAD54 branch: 12; PglD inh: 1; RAD52 inh: -6; Ecoli rRNA inh: 4; Xi reactivation: 0

Results for CCCNC(=O)C[C@H]1CC[C@H]2[C@@H](COC[C@@H](O)CN2Cc2ccc(Cl)c(Cl)c2)O1 ?
E-selectin induc: 0; RAD54 branch: -2; PglD inh: 8; RAD52 inh: 8; Ecoli rRNA inh: -4; Xi reactivation: 0

How did Cc1cc(Sc2nnc(/N=C/N(C)C)s2)c2ccccc2n1 do in these assays?
E-selectin induc: 0; RAD54 branch: -2; PglD inh: 6; RAD52 inh: 9; Ecoli rRNA inh: -20*; Xi reactivation: 0

What do the screens show for `Cc1cc(=O)[nH]c(N)n1`?
E-selectin induc: 4; RAD54 branch: -1; PglD inh: -4; RAD52 inh: -10; Ecoli rRNA inh: 10; Xi reactivation: 0

How did O=C1c2ccc(Br)cc2C(=O)N1c1ccc(Cl)cn1 do in these assays?
E-selectin induc: 0; RAD54 branch: 5; PglD inh: -2; RAD52 inh: -1; Ecoli rRNA inh: 16; Xi reactivation: 0

How did CCCC(=O)N/C(N)=N/c1nc(C)c2cc(C)ccc2n1 do in these assays?
E-selectin induc: 0; RAD54 branch: 4; PglD inh: -1; RAD52 inh: 2; Ecoli rRNA inh: -8; Xi reactivation: 0

How did CO[C@@H]1CN(C)C(=O)c2ccc(NC(=O)Nc3ccccc3)cc2OC[C@@H](C)N(C(=O)CN(C)C)C[C@@H]1C do in these assays?
E-selectin induc: 0; RAD54 branch: 5; PglD inh: -1; RAD52 inh: 3; Ecoli rRNA inh: 0; Xi reactivation: 0

What do the screens show for `COc1cccc2sc3cc(C#CC4(O)CCCCC4)ccc3c(=O)c12`?
RAD54 branch: -15; PglD inh: 2; RAD52 inh: -109; Ecoli rRNA inh: -3; Xi reactivation: 0

How did FC(F)(F)c1ccnc(Sc2n[nH]c(C(F)(F)F)n2)c1 do in these assays?
RAD52 inh: -5; Ecoli rRNA inh: -25*; Xi reactivation: 0

How did Brc1ccc2c(c1)-c1ccccc1C1=NCCN12 do in these assays?
E-selectin induc: 3; RAD54 branch: 81*; PglD inh: 3; RAD52 inh: 35; Ecoli rRNA inh: -40; Xi reactivation: 0

How did Clc1cccc(Cl)c1/C=N/Nc1c(Cl)cncc1Cl do in these assays?
E-selectin induc: 1; RAD52 inh: 1; Ecoli rRNA inh: -16*; Xi reactivation: 0

What do the screens show for `O=C(Nc1ccccc1F)N[C@@H]1CC[C@H](CCNC(=O)C2CCCCC2)O[C@H]1CO`?
E-selectin induc: 0; RAD54 branch: -6; PglD inh: 9; RAD52 inh: 7; Ecoli rRNA inh: -4; Xi reactivation: 0

How did Cc1ccc(-c2cn(-c3ccc(OC(F)F)cc3)c3[n+]2CCCCC3)cc1 do in these assays?
E-selectin induc: 0; RAD54 branch: -5; PglD inh: -1; RAD52 inh: -2; Ecoli rRNA inh: -36*; Xi reactivation: 0

Bioassay records deposited in PubChem by Broad Institute.
